Assay results as given in EPA's CvTdb concentration-time database.

Experiments:
Rat [1] = assay: concentration in plasma after dosing; details: 0.5 h; dosed: alpha-Thujone; 25 mg/kg; oral; Male; Harlan Sprague Dawley
Rat [2] = assay: concentration in plasma after dosing; details: 1.5 h; dosed: alpha-Thujone; 25 mg/kg; oral; Male; Harlan Sprague Dawley
Rat [3] = assay: concentration in plasma after dosing; details: 2 min; dosed: alpha-Thujone; 50 mg/kg; oral; Female; Harlan Sprague Dawley
Rat [4] = assay: concentration in brain after dosing; details: 1.5 h; dosed: alpha-Thujone; 25 mg/kg; oral; Male; Harlan Sprague Dawley
Rat [5] = assay: concentration in plasma after dosing; details: 0.5 h; dosed: alpha-Thujone; 25 mg/kg; oral; Male; Harlan Sprague Dawley; remark: listed apart in the source
Rat [6] = assay: concentration in brain after dosing; details: 12 h; dosed: alpha-Thujone; 50 mg/kg; oral; Male; Harlan Sprague Dawley
Rat [7] = assay: concentration in plasma after dosing; details: 5 min; dosed: alpha-Thujone; 50 mg/kg; oral; Female; Harlan Sprague Dawley
Rat [8] = assay: concentration in plasma after dosing; details: 20 h; dosed: Pyridine; 25 mg/kg; oral; Male; F344
Rat [9] = assay: concentration in plasma after dosing; details: 40 h; dosed: Pyridine; 100 mg/kg; oral; Male; F344
Rat [10] = assay: concentration in plasma after dosing; details: 20 min; dosed: Pyridine; 10 mg/kg; oral; Female; Harlan Sprague-Dawley
Rat [11] = assay: concentration in plasma after dosing; details: dosed: Pyridine, 5 mg/kg, oral, Male, F344
Rat [12] = assay: concentration in plasma after dosing; details: dosed: Methyleugenol, 37 mg/kg, oral, Male, F344/N
Rat [13] = assay: concentration in plasma after dosing; details: 9 h; dosed: Primidone; 80 mg/kg; oral; Male; F344
Rat [14] = assay: concentration in plasma after dosing; details: 6 h; dosed: Primidone; 80 mg/kg; oral; Male; F344
Rat [15] = assay: concentration in plasma after dosing; details: 0.5 h; dosed: Primidone; 130 mg/kg; oral; Male; Harlan Sprague Dawley
Mouse [16] = assay: concentration in plasma after dosing; details: 10 min; dosed: 2-Hydroxy-4-methoxybenzophenone; 500 mg/kg; oral; Male; B6C3F1
Mouse [17] = assay: concentration in plasma after dosing; details: 10 min; dosed: 2-Hydroxy-4-methoxybenzophenone; 50 mg/kg; iv; Female; B6C3F1
Mouse [18] = assay: concentration in plasma after dosing; details: 3 h; dosed: 2-Hydroxy-4-methoxybenzophenone; 50 mg/kg; iv; Female; B6C3F1
Mouse [19] = assay: concentration in plasma after dosing; details: 0.25 h; dosed: 2-Hydroxy-4-methoxybenzophenone; 500 mg/kg; oral; Female; B6C3F1
Rat [20] = assay: concentration in plasma after dosing; details: 0.25 h; dosed: 2-Hydroxy-4-methoxybenzophenone; 500 mg/kg; oral; Female; F344
Mouse [21] = assay: concentration in plasma after dosing; details: 10 min; dosed: 2-Hydroxy-4-methoxybenzophenone; 50 mg/kg; iv; Male; B6C3F1
Rat [22] = assay: concentration in plasma after dosing; details: 6 h; dosed: 2-Hydroxy-4-methoxybenzophenone; 500 mg/kg; oral; Male; F344
Mouse [23] = assay: concentration in plasma after dosing; details: 10 min; dosed: 2-Hydroxy-4-methoxybenzophenone; 50 mg/kg; iv; Male; B6C3F1; remark: listed apart in the source
Mouse [24] = assay: concentration in plasma after dosing; details: 2 h; dosed: 2-Hydroxy-4-methoxybenzophenone; 500 mg/kg; oral; Male; B6C3F1
Rat [25] = assay: concentration in plasma after dosing; details: dosed: 2-Hydroxy-4-methoxybenzophenone, 100 mg/kg, oral, Female, F344
Hamster [26] = assay: concentration in plasma after dosing; details: dosed: 2,4-Dichlorophenoxyacetic acid, 8.0 mg/kg, iv, Male, Syrian Golden
Procedure, shortened: (§1)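 Data points giving concentration or amount against time came from published in vivo toxicokinetic studies and from two structured collections. PubMed searching, classifier screening and manual review located the studies. Most points were digitised from plot screenshots using WebPlotDigitizer, the rest were copied from tables, and all keep their reported units.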

Hamster [27] = assay: concentration in plasma after dosing; details: dosed: 2,4-Dichlorophenoxyacetic acid, 8.0 mg/kg, iv, Male, Syrian Golden; remark: listed apart in the source
Procedure, shortened: as §1

Mouse [28] = assay: concentration in plasma after dosing; details: dosed: 2,4-Dichlorophenoxyacetic acid, 1.0 mg/kg, iv, Male, B6C3F1
Rat [29] = assay: concentration in plasma after dosing; details: 10 min; dosed: 2,4-Dichlorophenoxyacetic acid; 2.0 mg/kg; iv; Male; Sprague-Dawley
Mouse [30] = assay: concentration in plasma after dosing; details: dosed: 2,4-Dichlorophenoxyacetic acid, 1.0 mg/kg, oral, Male, B6C3F1
Rat [31] = assay: concentration in brain after dosing; details: 192 h; dosed: Perfluorohexane-1-sulphonic acid – potassium salt; 16 mg/kg; oral; Female; F344
Rat [32] = assay: concentration in liver after dosing; details: 96 h; dosed: Perfluorohexane-1-sulphonic acid – potassium salt; 16 mg/kg; oral; Female; Harlan Sprague Dawley
Rat [33] = assay: concentration in liver after dosing; details: 1200 h; dosed: Perfluorohexane-1-sulphonic acid – potassium salt; 16 mg/kg; oral; Male; Harlan Sprague Dawley
Rat [34] = assay: concentration in liver after dosing; details: 1200 h; dosed: Perfluorohexane-1-sulphonic acid – potassium salt; 16 mg/kg; oral; Male; Harlan Sprague Dawley; remark: listed apart in the source

CC(C)[C@]12CC(=O)[C@H](C)[C@H]1C2 [alpha-Thujone]
Details	concentration in brain [ng/g]	concentration in plasma [ng/mL]
Rat [1]	–	337
Rat [2]	–	233
Rat [3]	–	146
Rat [4]	359	–
Rat [5]	–	324
Rat [6]	107	–
Rat [7]	–	112

c1ccncc1 [Pyridine]
Details	concentration in plasma [ng/mL]
Rat [8]	4760
Rat [9]	20000
Rat [10]	2070

Rat [11]
Details	concentration in plasma [ng/mL]
4 h	2550
5 min	2490

C=CCc1ccc(OC)c(OC)c1 [Methyleugenol]
Rat [12]
Details	concentration in plasma [ng/mL]
5 h	7.02
20 min	53.8

CCC1(c2ccccc2)C(=O)NCNC1=O [Primidone]
Details	concentration in plasma [ng/mL]
Rat [13]	3000
Rat [14]	13000
Rat [15]	47000

O=C(c1ccccc1)c1ccc(O)cc1O [2,4-Dihydroxybenzophenone]
Details	concentration in plasma [ng/mL]
Mouse [16]	856
Mouse [17]	1610
Mouse [18]	32.7
Mouse [19]	2690
Mouse [21]	3210
Mouse [23]	3890
Mouse [24]	318
Rat [20]	1540
Rat [22]	285

Rat [25]
Details	concentration in plasma [ng/mL]
3 h	67.4
10 min	58.3

O=C(O)COc1ccc(Cl)cc1Cl [2,4-Dichlorophenoxyacetic acid]
Details	concentration in plasma [ng/mL]
Hamster [26], 5 min	55300
Hamster [26], 40 min	3090
Hamster [27], 0.25 h	36900
Hamster [27], 0.5 h	6320
Hamster [27], 1 h	939
Hamster [27], 2.5 h	351
Hamster [27], 2.5 min	113000
Hamster [27], 20 min	26600
Mouse [28], 0.25 h	8220
Mouse [28], 0.5 h	6040
Mouse [28], 1 h	3120
Mouse [28], 2.5 h	266
Mouse [28], 3 h	1250
Mouse [28], 5 min	6550
Mouse [30], 0.25 h	1400
Mouse [30], 0.5 h	1920
Mouse [30], 2 h	531
Mouse [30], 2.5 min	1660
Mouse [30], 3 h	476
Mouse [30], 4 h	200
Mouse [30], 5 min	3440
Mouse [30], 10 h	734
Mouse [30], 10 min	2340

Details	concentration in plasma [ng/mL]
Rat [29]	13200

O=S(=O)([O-])C(F)(F)C(F)(F)C(F)(F)C(F)(F)C(F)(F)C(F)(F)F.[K+] [Perfluorohexane-1-sulphonic acid – potassium salt]
Details	concentration in brain [ng/g]	concentration in liver [ng/g]
Rat [31]	834	–
Rat [32]	–	6730
Rat [33]	–	10900
Rat [34]	–	15500
